These results are taken from ChEMBL document CHEMBL2440088, “A synthetic compound, 4-acetyl-3-methyl-6-(3,4,5-trimethoxyphenyl)pyrano[3,4-c]pyran-1,8-dione, ameliorates ovalbumin-induced asthma” (Bioorg Med Chem, 2013).

The source made the active and inactive calls. The rule behind the calls is not given here.

For series [1], the system named is Mus musculus. The experiment in a line: Antiinflammatory activity in ovalbumin-sensitized Balb/c mouse asthma model model assessed as reduction in IgE level in serum at 10 mg/kg, ip after 48 hrs of last dose by ELISA. The class given is functional, organism-based. On the set-up: dose 10 mg/kg. The method, boiled down:
(§1)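 Male Balb/c mice, 6 weeks old and 20-25 g, n = 6 per group, were sensitized ip on days 0 and 14 with 100 μg OVA precipitated with 20 mg aluminum hydroxide in 200 μl PBS. They were challenged intranasally with 1% OVA in 50 μl PBS on days 15, 17, 19, 21, 23 and 25, and sacrificed on day 27.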

Series [2] has as its system A549. The experiment in a line: Cytotoxicity against human A549 cells assessed as cell viability at 50 uM after 24 hrs by MTS assay. The class given is cell-based. As to conditions: a549, 24 h. Put shortly: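 A549 cells were seeded at 2×10⁴ cells per well and grown 24 h at 37 °C, then exposed to 0, 5, 10 or 50 μM for 24 h. MTS reagent was added for a further 4 h and absorbance read at 490 nm; assays were run in triplicate.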

Series [3] concerns the target Transcription factor p65 (Homo sapiens) (UniProt Q04206). The experiment in a line: Inhibition of TNFalpha/IL4/IL1-beta-induced NFkappaB p65 nuclear translocation in human A549 cells at 50 uM after 15 mins by Western blotting analysis. The class given is cell-based. As to conditions: in the assay text read “after 1 hr” for “after 15 mins”. Put shortly: (§2)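 Nuclear extracts were western blotted for p65 or phospho-STAT6, with bands normalized to PCNA by densitometry over three experiments.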
In general terms: In western blotting, separated proteins are transferred to a membrane and probed.

For series [4], the system named is A549. The experiment in a line: Inhibition of TNFalpha/IL4/IL1-beta-induced CCL11 secretion in human A549 cells at 5 uM treated 1 hr before TNFalpha/IL4/IL1-beta stimulation measured after 24 hrs by ELISA. It counts as functional. The method, boiled down:
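Confluent A549 cells were held in serum-free RPMI for 24 h, pretreated 1 h with 0-50 μM, then stimulated with IL-1β (10 ng ml⁻¹), TNF-α (100 ng ml⁻¹) and IL-4 (100 ng ml⁻¹) for 24 h. Eotaxin in the supernatant was measured by ELISA; three independent experiments were run.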
In general terms: An ELISA detects its analyte on a solid surface through an enzyme-linked reagent.

The test system of series [5] is Mus musculus. The experiment in a line: Antiinflammatory activity in ovalbumin-sensitized Balb/c mouse asthma model model assessed as reduction of goblet cell hyperplasia in lungs at 10 mg/kg, ip by PAS staining. The class given is functional, organism-based. Also on record: dose 10 mg/kg. The method, boiled down: as §1
The test system of series [6] is Mus musculus. The experiment in a line: Antiinflammatory activity in ovalbumin-sensitized Balb/c mouse asthma model model assessed as reduction of airway smooth muscle thickness in lungs at 10 mg/kg, ip by IHC staining. It counts as functional, organism-based. On the set-up: dose 10 mg/kg. Particulars: Muscle tissue. Put shortly: as §1
Series [7] addresses T1, Signal transducer and activator of transcription 6 (Homo sapiens) (UniProt P42226).
T1 sequence (whole entry): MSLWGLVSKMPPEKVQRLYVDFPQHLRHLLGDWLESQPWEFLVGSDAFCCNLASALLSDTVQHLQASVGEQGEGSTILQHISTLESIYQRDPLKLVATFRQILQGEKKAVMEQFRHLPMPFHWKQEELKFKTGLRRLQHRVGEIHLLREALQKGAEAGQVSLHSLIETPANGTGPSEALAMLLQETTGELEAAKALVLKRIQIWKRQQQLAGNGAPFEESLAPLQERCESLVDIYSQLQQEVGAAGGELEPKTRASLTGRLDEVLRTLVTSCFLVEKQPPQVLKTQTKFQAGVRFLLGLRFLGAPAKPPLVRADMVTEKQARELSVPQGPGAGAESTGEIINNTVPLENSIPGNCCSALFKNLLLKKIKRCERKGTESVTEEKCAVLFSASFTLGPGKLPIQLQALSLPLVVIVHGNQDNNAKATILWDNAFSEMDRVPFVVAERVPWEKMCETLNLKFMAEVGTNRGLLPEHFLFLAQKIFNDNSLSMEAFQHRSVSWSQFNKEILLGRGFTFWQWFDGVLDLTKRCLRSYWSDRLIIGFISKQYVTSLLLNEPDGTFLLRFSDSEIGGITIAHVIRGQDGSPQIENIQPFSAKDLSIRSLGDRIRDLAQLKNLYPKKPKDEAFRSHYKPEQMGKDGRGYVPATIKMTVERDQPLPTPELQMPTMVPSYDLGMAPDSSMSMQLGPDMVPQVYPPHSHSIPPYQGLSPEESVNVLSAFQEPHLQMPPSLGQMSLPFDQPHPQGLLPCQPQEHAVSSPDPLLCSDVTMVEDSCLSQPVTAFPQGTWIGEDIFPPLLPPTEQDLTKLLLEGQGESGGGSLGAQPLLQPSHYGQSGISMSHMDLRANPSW
The experiment in a line: Inhibition of TNFalpha/IL4/IL1-beta-induced STAT6 phosphorylation in human A549 cells at 50 uM after 15 mins by Western blotting analysis. The class given is cell-based. As to conditions: in the assay text read “after 1 hr” for “after 15 mins”. The method, boiled down:
as §2

For series [8], the system named is Mus musculus. The experiment in a line: Antiinflammatory activity in ovalbumin-sensitized Balb/c mouse asthma model model assessed as reduction of eosinophils, neutrophils, lymphocytes, and macrophages level in BAL fluid at 10 mg/kg, ip. The class given is functional, organism-based. Also on record: dose 10 mg/kg. Put shortly:
as §1

Series [9] concerns Mus musculus. The experiment in a line: Antiinflammatory activity in ovalbumin-sensitized Balb/c mouse asthma model model assessed as reduction of eosinophils infiltration in lungs at 10 mg/kg, ip by hematoxylin and eosin staining. Also on record: dose 10 mg/kg. It counts as functional, organism-based. Put shortly:
as §1

The test system of series [10] is Mus musculus. The experiment in a line: Antiinflammatory activity in ovalbumin-sensitized Balb/c mouse asthma model model assessed as reduction in methacholine-induced airway hyperresponsiveness at 10 mg/kg, ip. The class given is functional, organism-based. Also on record: dose 10 mg/kg. The method, boiled down: (§3)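 AHR was read in OVA-sensitized/challenged Balb/c mice (n = 6 per group) 24 h after the final allergen challenge, by barometric whole-body plethysmography. A 3 min baseline came first, then inhalation of methacholine at 50 or 100 mg ml⁻¹, with the read-out as enhanced pause (Penh).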

In series [11] the test system is Mus musculus. The experiment in a line: Antiinflammatory activity in ovalbumin-sensitized Balb/c mouse asthma model model assessed as reduction in methacholine-induced airway hyperresponsiveness at 1 mg/kg, po. The class given is functional, organism-based. Also on record: dose 1 mg/kg. Put shortly: as §3
Series [12] concerns Mus musculus. The experiment in a line: Antiinflammatory activity in ovalbumin-sensitized Balb/c mouse asthma model model assessed as reduction of goblet cell hyperplasia in lungs at 1 mg/kg, po by PAS staining. The class given is functional, organism-based. Also on record: dose 1 mg/kg. The method, boiled down: as §1
Series [13] deals with Mus musculus. The experiment in a line: Antiinflammatory activity in ovalbumin-sensitized Balb/c mouse asthma model model assessed as reduction of eosinophils, neutrophils, lymphocytes, and macrophages level in BAL fluid at 1 mg/kg, po. The class given is functional, organism-based. On the set-up: dose 1 mg/kg. The method, boiled down: as §1

Transcription factor p65 (Homo sapiens), sequence (Q04206 whole entry): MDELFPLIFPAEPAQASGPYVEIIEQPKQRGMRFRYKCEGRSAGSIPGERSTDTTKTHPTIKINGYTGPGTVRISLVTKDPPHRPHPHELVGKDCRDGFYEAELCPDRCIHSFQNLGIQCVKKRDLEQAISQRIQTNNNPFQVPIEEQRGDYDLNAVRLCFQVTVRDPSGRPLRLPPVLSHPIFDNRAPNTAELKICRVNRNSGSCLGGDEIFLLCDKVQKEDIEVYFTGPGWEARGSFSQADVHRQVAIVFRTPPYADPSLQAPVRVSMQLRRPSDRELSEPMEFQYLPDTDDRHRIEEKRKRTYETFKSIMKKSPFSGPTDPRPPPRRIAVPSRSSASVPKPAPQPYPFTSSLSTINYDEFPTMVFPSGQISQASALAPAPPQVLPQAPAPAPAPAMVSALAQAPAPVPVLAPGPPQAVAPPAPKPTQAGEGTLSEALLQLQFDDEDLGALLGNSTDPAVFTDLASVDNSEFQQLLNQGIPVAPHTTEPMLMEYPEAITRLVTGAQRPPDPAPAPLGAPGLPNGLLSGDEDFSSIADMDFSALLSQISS

As for `COc1cc(-c2cc3c(C(C)=O)c(C)oc(=O)c3c(=O)o2)cc(OC)c1OC`, the result in the series with Mus musculus [1], in the series with Mus musculus [5], in the series on Mus musculus [6], in the series on Mus musculus [8], in the series with Mus musculus [9] and with Mus musculus [10] was Active. In addition, in the series with A549 [2], the Activity result is on record as “Non-toxic”. Moreover, in series [3], the inhibition (commonly how much of the control response was suppressed) was “inactive”. This molecule registered an inhibition at 5 µM with A549 [4] of 75%. For the same molecule, the inhibition result in series [7] was “Active”.
As for `C[C@@H]1C[C@H]2[C@@H]3CCC4=CC(=O)C=C[C@]4(C)[C@@]3(F)[C@@H](O)C[C@]2(C)[C@@]1(O)C(=O)CO`, the outcome with Mus musculus [11], in the series on Mus musculus [12] and in the series on Mus musculus [13] was Active.
